According to ChEMBL document CHEMBL1124921, “Alpha-diketone and alpha-keto ester derivatives of N-protected amino acids and peptides as novel inhibitors of cysteine and serine proteinases” (J Med Chem, 1990):
Where a SMILES comes first, the peptide text is derived from it. The star is where a group is joined. Cbz = O=C(OCc1ccccc1)*

How the values were obtained:
[1] = Inhibition of Calpain; parameters: species or system Gallus gallus
In short: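 Calpain purified from chicken gizzard, run as a continuous enzyme assay following a previously published method. Apparent dissociation constants Ki were derived for competitive inhibition; errors under 30%.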

Chymotrypsinogen A = Chymotrypsinogen A (Bos taurus, UniProt P00766); assay: Inhibition of alpha-chymotrypsin
In short: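 Commercial α-chymotrypsin was assayed continuously with N-Suc-Ala-Ala-Pro-Phe-p-nitroanilide as substrate in HEPES buffer instead of Tris. […] Errors under 30%.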

Compound	Ki [1] [µM]	Ki (Chymotrypsinogen A) [µM]
CC(C)[C@H](NC(=O)OCc1ccccc1)C(=O)N[C@H](Cc1ccccc1)C(=O)C(F)(F)F	> 180	45
CCOC(=O)C(=O)[C@H](Cc1ccccc1)NC(=O)[C@@H](NC(=O)OCc1ccccc1)C(C)C	0.6	0.06
COC(=O)C(=O)[C@H](Cc1ccccc1)NC(=O)c1ccccc1	150	0.15
O=C(N[C@@H](Cc1ccccc1)C(=O)C(F)F)c1ccccc1	> 1000	7.7
O=C[C@H](Cc1ccccc1)NC(=O)OCc1ccccc1	3	360
CC(C)[C@H](NC(=O)OCc1ccccc1)C(=O)N[C@H](C=O)Cc1ccccc1 (Cbz-Val-Phe-aldehyde)	0.01	54

Next, values leading:

Ki [1] [µM]	Ki (Chymotrypsinogen A) [µM]	Compound
0.7	0.2	CC(=O)C(=O)[C@H](Cc1ccccc1)NC(=O)[C@@H](NC(=O)OCc1ccccc1)C(C)C
> 1000	2.3	O=C(N[C@@H](Cc1ccccc1)C(=O)C(F)(F)F)c1ccccc1
> 180	2.4	CC(C)[C@H](NC(=O)OCc1ccccc1)C(=O)N[C@@H](Cc1ccccc1)C(=O)C(F)(F)F
250	1.2	CC(=O)C(=O)[C@H](Cc1ccccc1)NC(=O)OCc1ccccc1
92	0.13	CCOC(=O)C(=O)[C@H](Cc1ccccc1)NC(=O)OCc1ccccc1
0.4	0.06	COC(=O)C(=O)[C@H](Cc1ccccc1)NC(=O)[C@@H](NC(=O)OCc1ccccc1)C(C)C
> 2000		CC(=O)[C@H](Cc1ccccc1)NC(=O)OCc1ccccc1
4	64	O=C[C@H](Cc1ccccc1)NC(=O)c1ccccc1
